Assay results published in ChEMBL document CHEMBL4251648, “Synthesis and bioevaluation and doking study of 1H-pyrrolo[2,3-b]pyridine derivatives bearing aromatic hydrazone moiety as c-Met inhibitors” (Eur J Med Chem, 2018).
Activity calls are given as the source filed them. The calls are words filed in the database; no cut-off is given here.

What was measured:
[1] = tested on: A549; assay: Cell cycle arrest in human A549 cells assessed as accumulation at G2/M phase at 4 uM after 12 hrs by propidium iodide staining-based flow cytometry (reference value: 23.62%); format: functional
[2] = tested on: A549; assay: Cell cycle arrest in human A549 cells assessed as accumulation at S phase at 4 uM after 12 hrs by propidium iodide staining-based flow cytometry (reference value: 48.44%); format: functional
[3] = tested on: A549; assay: Cell cycle arrest in human A549 cells assessed as accumulation at sub-G1 phase at 4 uM after 12 hrs by propidium iodide staining-based flow cytometry (reference value: 0.06%); format: functional
[4] = tested on: PC-3; assay: Antiproliferative activity against human PC3 cells after 72 hrs by MTT assay; format: functional, cell-based
Method in brief: (§1)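 Cells grown in MEM with 10% FBS. About 4×10³ cells per well, pre-incubated 24 h at 37°C in 5% CO₂. Compound added at final concentrations, then 72 h. MTT added at 5 µg/mL final for 4 h at 37°C. Tested three times; IC50 taken as the average of […] determinations.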

[5] = tested on: A549; assay: Antiproliferative activity against human A549 cells at 0.08 to 8 ug/ml by MTT assay; format: functional, cell-based; conditions: TDE = time-dependent effect
[6] = target: T1, Receptor-type tyrosine-protein kinase FLT3 (Homo sapiens, UniProt P36888); assay: Inhibition of FLT3 (unknown origin)
T1 sequence (P36888 whole entry): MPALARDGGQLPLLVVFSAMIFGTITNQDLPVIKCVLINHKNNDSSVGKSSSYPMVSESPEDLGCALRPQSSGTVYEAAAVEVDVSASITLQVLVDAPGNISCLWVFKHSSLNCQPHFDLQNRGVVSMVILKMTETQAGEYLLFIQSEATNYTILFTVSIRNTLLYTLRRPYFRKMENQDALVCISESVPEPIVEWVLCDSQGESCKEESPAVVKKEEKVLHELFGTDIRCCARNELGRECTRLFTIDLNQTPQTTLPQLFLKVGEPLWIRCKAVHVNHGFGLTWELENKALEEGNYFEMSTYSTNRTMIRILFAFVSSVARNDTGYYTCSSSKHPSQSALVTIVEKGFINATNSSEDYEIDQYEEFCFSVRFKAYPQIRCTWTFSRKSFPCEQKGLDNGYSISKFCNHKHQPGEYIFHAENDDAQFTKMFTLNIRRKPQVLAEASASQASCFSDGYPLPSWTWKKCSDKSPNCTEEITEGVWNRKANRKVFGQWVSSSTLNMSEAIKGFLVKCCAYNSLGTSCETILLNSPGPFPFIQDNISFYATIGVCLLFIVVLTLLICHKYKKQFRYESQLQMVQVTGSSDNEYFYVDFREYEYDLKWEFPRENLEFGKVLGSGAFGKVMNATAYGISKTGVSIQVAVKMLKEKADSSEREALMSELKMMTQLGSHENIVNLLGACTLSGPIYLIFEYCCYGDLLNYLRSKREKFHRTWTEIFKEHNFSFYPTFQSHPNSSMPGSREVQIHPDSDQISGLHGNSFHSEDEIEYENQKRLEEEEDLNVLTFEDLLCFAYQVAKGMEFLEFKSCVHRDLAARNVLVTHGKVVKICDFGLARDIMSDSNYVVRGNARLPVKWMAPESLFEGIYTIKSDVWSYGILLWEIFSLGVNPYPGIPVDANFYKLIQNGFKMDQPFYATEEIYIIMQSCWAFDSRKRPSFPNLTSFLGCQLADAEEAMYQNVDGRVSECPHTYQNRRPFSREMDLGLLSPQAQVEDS

[7] = tested on: MCF7; assay: Antiproliferative activity against human MCF7 cells after 72 hrs by MTT assay; format: functional, cell-based; method in brief: as §1
[8] = tested on: A549; assay: Induction of apoptosis in human A549 cells assessed as change in cell morphology at 0.8 uM after 12 hrs by acridine orange staining-based fluorescence microscopic method; format: functional
Method in brief: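 A549 cells in MEM with 10% FBS, about 2×10⁴ per well, pre-incubated 24 h at 37°C in 5% CO₂. Given drug-free medium or 0.80 µM compound for 12 h. Stained with acridine orange in PBS at 10 µg/mL final for 10 min in the dark, washed three times with PBS, and nuclear morphology viewed by fluorescence microscopy.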

[9] = target: Hepatocyte growth factor receptor (Homo sapiens, UniProt P08581); assay: Inhibition of c-Met (unknown origin) using FAM-labeled peptide substrate after 10 mins by mobility shift assay
[10] = tested on: A549; assay: Antiproliferative activity against human A549 cells after 72 hrs by MTT assay; format: functional, cell-based; method in brief: as §1
[11] = target: Vascular endothelial growth factor receptor 2 (Homo sapiens, UniProt P35968); assay: Inhibition of VEGFR2 (unknown origin)
[12] = target: Epidermal growth factor receptor (Homo sapiens, UniProt P00533); assay: Inhibition of EGFR (unknown origin)
[13] = tested on: A549; assay: Cell cycle arrest in human A549 cells assessed as accumulation at G1 phase at 4 uM after 12 hrs by propidium iodide staining-based flow cytometry (reference value: 27.08%); format: functional
[14] = tested on: HepG2; assay: Antiproliferative activity against human HepG2 cells after 72 hrs by MTT assay; format: functional, cell-based
Method in brief: as §1, with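 “37°C. Formazan dissolved in DMSO and read at 492 nm against 630 nm reference.” for “37°C.”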

Chain of Epidermal growth factor receptor (P00533 whole entry): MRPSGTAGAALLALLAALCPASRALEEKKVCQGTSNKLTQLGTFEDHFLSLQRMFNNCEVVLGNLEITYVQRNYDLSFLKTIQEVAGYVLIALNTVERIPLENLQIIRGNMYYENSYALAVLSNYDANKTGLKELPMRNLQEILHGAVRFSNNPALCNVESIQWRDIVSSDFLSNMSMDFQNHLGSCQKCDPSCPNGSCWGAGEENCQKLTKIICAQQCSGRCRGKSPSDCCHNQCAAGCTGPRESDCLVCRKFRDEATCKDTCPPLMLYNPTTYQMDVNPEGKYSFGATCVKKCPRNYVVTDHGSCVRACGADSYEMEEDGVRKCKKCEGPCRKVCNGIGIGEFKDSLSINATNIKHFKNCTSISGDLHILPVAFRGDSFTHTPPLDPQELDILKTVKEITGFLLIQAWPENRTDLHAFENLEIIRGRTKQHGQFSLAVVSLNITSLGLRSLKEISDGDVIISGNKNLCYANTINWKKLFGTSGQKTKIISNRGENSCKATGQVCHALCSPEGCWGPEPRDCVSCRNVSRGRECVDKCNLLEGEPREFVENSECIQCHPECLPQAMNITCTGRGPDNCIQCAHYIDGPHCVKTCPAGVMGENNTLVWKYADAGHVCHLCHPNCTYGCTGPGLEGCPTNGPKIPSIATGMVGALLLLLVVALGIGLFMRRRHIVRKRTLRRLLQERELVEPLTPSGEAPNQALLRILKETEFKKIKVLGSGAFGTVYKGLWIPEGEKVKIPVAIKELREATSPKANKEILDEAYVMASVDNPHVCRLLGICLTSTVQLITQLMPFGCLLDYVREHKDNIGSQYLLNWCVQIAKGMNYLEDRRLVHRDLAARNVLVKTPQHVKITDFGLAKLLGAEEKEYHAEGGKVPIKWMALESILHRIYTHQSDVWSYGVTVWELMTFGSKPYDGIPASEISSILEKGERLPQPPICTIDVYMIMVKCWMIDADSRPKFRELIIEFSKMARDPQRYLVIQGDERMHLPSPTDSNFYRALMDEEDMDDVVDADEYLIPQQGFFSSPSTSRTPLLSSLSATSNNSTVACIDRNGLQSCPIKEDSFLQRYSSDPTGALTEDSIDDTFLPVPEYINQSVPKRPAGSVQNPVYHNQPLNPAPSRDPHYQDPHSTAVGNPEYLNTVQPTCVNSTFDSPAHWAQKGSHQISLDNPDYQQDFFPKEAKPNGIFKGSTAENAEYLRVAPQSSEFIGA
Chain of Vascular endothelial growth factor receptor 2 (P35968 whole entry): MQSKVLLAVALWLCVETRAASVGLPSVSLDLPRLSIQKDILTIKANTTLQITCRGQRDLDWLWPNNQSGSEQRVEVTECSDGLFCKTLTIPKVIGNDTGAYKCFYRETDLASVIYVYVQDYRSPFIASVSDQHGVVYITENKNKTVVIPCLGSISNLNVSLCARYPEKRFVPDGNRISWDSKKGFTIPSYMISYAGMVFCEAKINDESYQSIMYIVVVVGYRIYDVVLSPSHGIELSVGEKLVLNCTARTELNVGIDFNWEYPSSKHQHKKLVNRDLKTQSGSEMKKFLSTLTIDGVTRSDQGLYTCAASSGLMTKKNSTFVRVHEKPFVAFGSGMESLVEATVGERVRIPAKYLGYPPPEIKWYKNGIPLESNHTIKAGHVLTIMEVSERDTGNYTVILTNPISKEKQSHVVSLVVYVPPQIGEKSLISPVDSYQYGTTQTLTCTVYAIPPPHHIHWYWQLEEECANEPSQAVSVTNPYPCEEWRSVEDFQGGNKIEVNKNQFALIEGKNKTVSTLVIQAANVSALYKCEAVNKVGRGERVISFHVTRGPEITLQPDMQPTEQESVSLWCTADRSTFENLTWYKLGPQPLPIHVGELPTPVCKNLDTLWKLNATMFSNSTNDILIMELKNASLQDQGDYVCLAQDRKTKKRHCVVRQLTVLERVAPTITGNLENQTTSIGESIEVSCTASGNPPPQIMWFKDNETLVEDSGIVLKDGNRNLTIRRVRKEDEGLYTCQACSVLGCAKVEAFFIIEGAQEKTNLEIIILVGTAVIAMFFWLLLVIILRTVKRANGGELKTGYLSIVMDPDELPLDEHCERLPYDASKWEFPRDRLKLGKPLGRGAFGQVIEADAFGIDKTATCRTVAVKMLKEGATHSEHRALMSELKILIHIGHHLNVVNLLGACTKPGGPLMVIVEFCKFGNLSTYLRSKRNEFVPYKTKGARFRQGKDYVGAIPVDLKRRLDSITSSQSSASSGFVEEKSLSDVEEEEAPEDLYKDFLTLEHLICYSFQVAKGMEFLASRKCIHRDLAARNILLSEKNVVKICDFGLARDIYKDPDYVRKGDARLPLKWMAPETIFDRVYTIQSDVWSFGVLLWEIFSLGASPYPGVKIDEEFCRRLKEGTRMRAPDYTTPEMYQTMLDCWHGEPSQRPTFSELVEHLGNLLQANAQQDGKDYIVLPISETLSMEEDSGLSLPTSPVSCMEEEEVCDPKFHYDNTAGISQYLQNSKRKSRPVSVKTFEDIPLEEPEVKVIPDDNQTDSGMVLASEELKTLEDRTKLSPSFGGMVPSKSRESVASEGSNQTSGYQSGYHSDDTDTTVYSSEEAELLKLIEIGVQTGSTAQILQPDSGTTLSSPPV
Chain of Hepatocyte growth factor receptor (P08581 whole entry): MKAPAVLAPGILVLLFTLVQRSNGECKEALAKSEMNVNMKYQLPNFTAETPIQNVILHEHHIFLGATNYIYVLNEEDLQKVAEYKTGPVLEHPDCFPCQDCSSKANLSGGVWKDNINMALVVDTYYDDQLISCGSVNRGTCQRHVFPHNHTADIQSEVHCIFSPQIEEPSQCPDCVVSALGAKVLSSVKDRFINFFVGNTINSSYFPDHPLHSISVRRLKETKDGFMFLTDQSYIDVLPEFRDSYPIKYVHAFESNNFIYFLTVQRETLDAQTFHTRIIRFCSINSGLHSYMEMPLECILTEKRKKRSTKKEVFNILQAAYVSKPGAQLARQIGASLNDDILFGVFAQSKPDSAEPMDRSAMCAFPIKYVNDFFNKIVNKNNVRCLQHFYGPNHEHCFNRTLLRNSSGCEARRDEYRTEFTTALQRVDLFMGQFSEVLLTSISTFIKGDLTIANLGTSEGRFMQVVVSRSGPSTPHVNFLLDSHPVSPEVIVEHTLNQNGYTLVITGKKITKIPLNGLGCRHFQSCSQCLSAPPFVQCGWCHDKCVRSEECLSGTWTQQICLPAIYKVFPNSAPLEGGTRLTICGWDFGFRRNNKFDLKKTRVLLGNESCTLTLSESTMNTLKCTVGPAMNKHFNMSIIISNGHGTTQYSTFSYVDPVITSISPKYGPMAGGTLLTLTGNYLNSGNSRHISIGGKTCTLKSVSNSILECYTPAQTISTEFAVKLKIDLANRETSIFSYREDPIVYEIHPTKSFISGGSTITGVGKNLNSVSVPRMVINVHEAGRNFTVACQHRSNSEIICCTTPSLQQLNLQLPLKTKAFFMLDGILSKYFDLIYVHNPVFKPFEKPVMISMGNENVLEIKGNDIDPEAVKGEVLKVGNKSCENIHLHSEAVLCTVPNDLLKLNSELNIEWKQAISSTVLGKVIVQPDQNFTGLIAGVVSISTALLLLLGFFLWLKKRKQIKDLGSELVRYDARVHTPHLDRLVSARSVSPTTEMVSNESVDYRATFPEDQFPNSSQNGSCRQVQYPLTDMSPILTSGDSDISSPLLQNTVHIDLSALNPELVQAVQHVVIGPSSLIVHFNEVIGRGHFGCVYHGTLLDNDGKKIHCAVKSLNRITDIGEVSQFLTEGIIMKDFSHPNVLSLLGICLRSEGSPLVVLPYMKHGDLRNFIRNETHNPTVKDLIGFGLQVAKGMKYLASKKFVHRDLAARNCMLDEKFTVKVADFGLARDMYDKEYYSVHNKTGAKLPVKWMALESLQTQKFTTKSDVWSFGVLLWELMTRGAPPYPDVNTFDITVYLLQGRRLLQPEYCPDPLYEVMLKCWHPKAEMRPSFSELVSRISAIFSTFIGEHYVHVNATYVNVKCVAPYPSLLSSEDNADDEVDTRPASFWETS

IC50 ([4]; Homo sapiens, PC-3, 72 h, read-out: IC50): 920 nM
IC50 [6]: 2600 nM
IC50 ([7]; Homo sapiens, MCF7, 72 h, read-out: IC50): 930 nM
IC50 [9]: 506 nM
IC50 ([10]; Homo sapiens, A549, 72 h, read-out: IC50): 820 nM
IC50 [11]: 8900 nM
IC50 [12]: > 100000 nM
IC50 ([14]; Homo sapiens, HepG2, 72 h, read-out: IC50): 1000 nM
SMILES: O=C(N/N=C/c1ccc(Br)cc1)Nc1ccc(Oc2ccnc3[nH]ccc23)c(F)c1
Activity [1]: 79.86%
Activity [2]: 7.08%
Activity [3]: 0.01%
Activity [4]: Dose-dependent effect
Activity [5]: Tde
Activity [7]: Dose-dependent effect
Activity [8]: Active
Activity [10]: Dose-dependent effect
Activity [13]: 10.67%
Activity [14]: Dose-dependent effect
